Results from paper PMC3951241 (Journal of medicinal chemistry, 2013).
Read-outs that look alike come from different tables or passages of the source.

Tests used:
[1] = system: picrotoxin binding site on the heterogeneous GABAA receptors found in rat brain membranes; test: [35S]TBPS displacement from rat brain membranes; conditions: comparison of IC50 values
[2] = system: tadpoles; test: Tadpole loss of righting reflex; format: in vivo; conditions: for EC50: read-out: Tadpole LSR EC50; for tadpole LRR EC50: loss of righting reflex, None = no effect at 10 μM; for tadpole LRR EC50 / Tadpole LSR EC50: ± SEM; for Tadpole LSR EC50: loss of swimming reflex, None = all animals had a swimming response at 10 μM test compound
[3] = target: rat wild type α1β2γ2L GABAA receptors (Rattus norvegicus, UniProt P62813+P63138); test: Single-channel recordings in HEK 293 cells; format: cell-based; conditions: 50 μM GABA + 20 μM compound; for OT long, mean duration of the longest-lived intracluster open time component: 4-7 patches
Procedure, shortened: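 Single-channel currents from the rat wild-type α1β2γ2L GABAA receptor, activated by 50 μM GABA alone (control) or with 20 μM test compound; 4-7 patches per condition. Intracluster open-time histograms were fitted to sums of two or three exponentials, and closed-time histograms to three. Mean duration and fraction of the longest open component, and fraction of the longest closed component, were analysed statistically.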

[4] = system: mice; test: Anesthesia; format: in vivo, mouse; conditions: tail vein injection
Procedure, shortened: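 Mice received test compound by tail vein injection, dissolved in 22.5% aqueous 2-(hydroxypropyl)-β-cyclodextrin. Lower doses were made by serial dilution of the 8 mg/kg stock solution with 0.9% saline. Anesthesia was scored as loss of righting reflex (LRR), and LRR duration was recorded at each dose.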

[5] = system: tadpoles; conditions: cited from earlier work
[6] = system: mice; conditions: tail vein injection, previously found ref 15, cited from earlier work

CO[C@@H]1C[C@]2(C)[C@H](CC[C@@H]3[C@@H]2CC[C@@]2(C)C(=O)CC[C@@H]32)C[C@H]1O (single isomer, unassigned) [ent-2, (2α,3β,5β,8α,9β,10α,13α,14β)-3-Hydroxy-2-methoxyandrostan-17-one]
fold decrease in [35S]TBPS displacement potency relative to ent-1 [1]: about 21 fold | EC50 [2]: > 10 µM

C[C@@]12CC[C@H]3[C@@H](CC[C@@H]4C[C@@H](O)CC[C@]43C)[C@@H]1CC(=O)C2 (single isomer, unassigned) [ent-7, (3β,5β,8α,9β,10α,13α,14β)-3-Hydroxyandrostan-16-one]
fold increase in [35S]TBPS displacement potency relative to ent-1 [1]: about four | OT long, mean duration of the longest-lived intracluster open time component [3]: 12.4 ± 3.4 ms | closed time, first listed component, duration ([3]; sample patch of Figure 3): 0.27 ms | closed time, first listed component, fraction ([3]; sample patch of Figure 3): 71% | closed time, second listed component, duration ([3]; sample patch of Figure 3): 2.1 ms | closed time, second listed component, fraction ([3]; sample patch of Figure 3): 24% | closed time, third listed component, duration ([3]; sample patch of Figure 3): 25.0 ms | closed time, third listed component, fraction ([3]; sample patch of Figure 3): 5% | open time, first listed component, duration ([3]; sample patch of Figure 3): 0.64 ms | open time, first listed component, fraction ([3]; sample patch of Figure 3): 39% | open time, second listed component, duration ([3]; sample patch of Figure 3): 10.9 ms | open time, second listed component, fraction ([3]; sample patch of Figure 3): 61% | fold lower tadpole LRR EC50 relative to ent-1 ([2]; comparison of EC50 values): ~ three | fold lower tadpole LSR EC50 relative to ent-1 ([2]; comparison of EC50 values): ~ three | duration of LRR in mice ([4]; 8 mg/kg): about 3 min | duration of LRR in mice ([4]; 16 mg/kg): about 7 min

CO[C@@H]1C[C@]2(C)[C@H](CC[C@H]3[C@@H]4CC(=O)C[C@]4(C)CC[C@@H]32)C[C@H]1O (single isomer, unassigned) [ent-8, (2α,3β,5β,8α,9β,10α,13α,14β)-3-Hydroxy-2-methoxyandrostan-16-one]
fold decrease in [35S]TBPS displacement potency relative to ent-7 [1]: about 37 fold | fold higher tadpole LRR EC50 relative to ent-7 ([2]; comparison of EC50 values): ~ five | fold higher tadpole LSR EC50 relative to ent-7 ([2]; comparison of EC50 values): ~ five

CO[C@H]1[C@H]2CC[C@H]3[C@@H]4CC(=O)C[C@]4(C)CC[C@@H]3[C@]2(C)CC[C@@H]1O (single isomer, unassigned) [ent-9, (3β,4α,5β,8α,9β,10α,13α,14β)-3-Hydroxy-4-methoxyandrostan-16-one]
OT long, mean duration of the longest-lived intracluster open time component [3]: 17.7 ± 6.6 ms | closed time, first listed component, duration ([3]; sample patch of Figure 3): 0.24 ms | closed time, first listed component, fraction ([3]; sample patch of Figure 3): 67% | closed time, second listed component, fraction ([3]; sample patch of Figure 3): 28% | closed time, third listed component, duration ([3]; sample patch of Figure 3): 14.3 ms | closed time, third listed component, fraction ([3]; sample patch of Figure 3): 6% | open time, first listed component, duration ([3]; sample patch of Figure 3): 0.80 ms | open time, first listed component, fraction ([3]; sample patch of Figure 3): 52% | open time, second listed component, duration ([3]; sample patch of Figure 3): 30.3 ms | open time, second listed component, fraction ([3]; sample patch of Figure 3): 48% | duration of LRR in mice ([4]; 2 mg/kg (threshold dose)): about 1 min | duration of LRR in mice ([4]; 4 mg/kg): about 5 min | duration of LRR in mice ([4]; 8 mg/kg): about 9 min | threshold dose for LRR in mice [4]: 2 mg/kg

O=C1C[C@@H]2CC[C@H]3[C@@H](CC[C@@H]4C[C@@H](O)CC[C@H]43)[C@@H]2C1 (single isomer, unassigned) [ent-12, (3β,5β,8α,9β,10α,13α,14β)-3-Hydroxygonan-16-one]
OT long, mean duration of the longest-lived intracluster open time component [3]: 11.5 ± 3.3 ms | closed time, first listed component, duration ([3]; sample patch of Figure 3): 0.25 ms | closed time, first listed component, fraction ([3]; sample patch of Figure 3): 54% | closed time, second listed component, duration ([3]; sample patch of Figure 3): 2.0 ms | closed time, second listed component, fraction ([3]; sample patch of Figure 3): 24% | closed time, third listed component, duration ([3]; sample patch of Figure 3): 27.8 ms | closed time, third listed component, fraction ([3]; sample patch of Figure 3): 22% | open time, first listed component, duration ([3]; sample patch of Figure 3): 0.29 ms | open time, first listed component, fraction ([3]; sample patch of Figure 3): 29% | open time, second listed component, duration ([3]; sample patch of Figure 3): 2.1 ms | open time, second listed component, fraction ([3]; sample patch of Figure 3): 23% | open time, third listed component, duration ([3]; sample patch of Figure 3): 13.2 ms | open time, third listed component, fraction ([3]; sample patch of Figure 3): 48% | tadpole LRR EC50 [2]: neither LRR nor LSR and None | Tadpole LSR EC50 [2]: neither LRR nor LSR and None

C[C@]12CC[C@@H](O)C[C@@H]1CC[C@@H]1[C@@H]2CC[C@]2(C)C(=O)CC[C@@H]12 [compound 1, Androsterone]
EC50 ([5]; read-out: tadpole LRR EC50, loss of righting reflex, literature values ref 9): 3.38 ± 0.9 µM

CO[C@H]1C[C@@]2(C)[C@@H](CC[C@@H]3[C@@H]2CC[C@]2(C)C(=O)CC[C@@H]32)C[C@@H]1O [compound 2, (2β,3α,5α)-3-Hydroxy-2-methoxyandrostan-17-one]
fold decrease in [35S]TBPS displacement potency relative to steroid 1 [1]: about five | EC50 [2]: > 10 µM

CO[C@H]1[C@H](O)CC[C@]2(C)[C@H]3CC[C@]4(C)C(=O)CC[C@H]4[C@@H]3CC[C@@H]12 [compound 3, (3α,4β,5α)-3-Hydroxy-4-methoxyandrostan-17-one]
tadpole LRR EC50 [2]: None | Tadpole LSR EC50 [2]: None

C[C@]12CC[C@@H](O)C[C@@H]1CC[C@@H]1[C@@H]2C(=O)C[C@]2(C)/C(=C\C#N)CC[C@@H]12 [compound 4, [3α,5α,17(20)Z]-3-Hydroxy-11-oxopregn-17(20)-ene-21-nitrile]
EC50 ([5]; read-out: Tadpole LSR EC50, loss of swimming reflex, literature values ref 15): 5.48 ± 0.2 µM | EC50 ([5]; read-out: tadpole LRR EC50, loss of righting reflex, literature values ref 15): 1.44 ± 0.2 µM

CC(=O)[C@H]1CC[C@H]2[C@@H]3CC[C@H]4C[C@H](O)CC[C@]4(C)[C@H]3CC[C@]12C [compound 5, allopregnanolone]
EC50 ([5]; read-out: Tadpole LSR EC50, loss of swimming reflex, literature values ref 46): 5.5 ± 0.5 µM | EC50 ([5]; read-out: tadpole LRR EC50, loss of righting reflex, literature values ref 46): 0.42 ± 0.04 µM

CC(=O)[C@H]1CC[C@H]2[C@@H]3CC[C@H]4C[C@H](O)CC[C@]4(C)[C@H]3C(=O)C[C@]12C [compound 6, alphaxalone]
duration of LRR in mice ([4]; 16 mg/kg): about 4 min | EC50 ([5]; read-out: Tadpole LSR EC50, loss of swimming reflex, literature values ref 48): 5.48 ± 0.11 µM | EC50 ([5]; read-out: tadpole LRR EC50, loss of righting reflex, literature values ref 48): 1.12 ± 0.14 µM | duration of LRR in mice ([6]; 8 mg/kg): less than 1 min | threshold dose for LRR in mice [6]: 8 mg/kg
